ChEMBL document CHEMBL2086252, “Syntheses and evaluation of anticonvulsant activity of novel branched alkyl carbamates” (J Med Chem, 2012)
Active and inactive are the calls of the source. The rule behind the calls is not given here.

Experiments:
Mus musculus [1] = assay: Anticonvulsant activity in albino CF1 mouse assessed as protection against maximal electroshock-induced seizures at 100 mg/kg, ip after 4 hrs; assay type: functional, organism-based; design: dose 100 mg/kg
How it was run: (§1)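 Mice dosed ip at 30, 100 or 300 mg/kg, then tested 0.5 h and 4 h after administration in the MES or scMet test. Protection was recorded as animals protected over animals tested. Neurotoxicity was recorded as motor impairment or sedation, as animals affected over animals tested.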

Rattus norvegicus [2] = assay: Neurotoxicity in pilocarpine-induced status epilepticus Sprague-Dawley albino rat model assessed as minimal motor impairment at 200 mg/kg, ip after 0.5 hrs by rotarod test; assay type: toxicity, organism-based; design: dose 200 mg/kg, route intraperitoneal; conditions: in vivo
How it was run: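 Rat pilocarpine status epilepticus model: test carbamate given at 0 or 30 min after the first observed Racine stage 3 motor seizure, which marks SE onset. Neurotoxicity was scored within the same model.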

Mus musculus [3] = assay: Neurotoxicity in albino CF1 mouse assessed as minimal motor impairment at 30 mg/kg, ip after 4 hrs by rotarod test; assay type: toxicity, organism-based; design: dose 30 mg/kg, route intraperitoneal; conditions: in vivo; how it was run: as §1
Mus musculus [4] = assay: Anticonvulsant activity in albino CF1 mouse assessed as protection against subcutaneous metrazol-induced seizures at 300 mg/kg, ip after 0.5 hrs; assay type: functional, organism-based; design: dose 300 mg/kg; how it was run: as §1
Rattus norvegicus [5] = assay: Anticonvulsant activity in ip dosed Sprague-Dawley albino rat assessed as protection against pilocarpine-induced status epilepticus after 0.5 hrs; assay type: functional
How it was run: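 Pilocarpine status epilepticus model in rats. Number and severity of convulsive seizures were observed behaviourally.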

Mus musculus [6] = assay: Neurotoxicity in albino CF1 mouse assessed as minimal motor impairment at 100 mg/kg, ip after 4 hrs by rotarod test; assay type: toxicity, organism-based; design: dose 100 mg/kg, route intraperitoneal; conditions: in vivo; how it was run: as §1
[7] = Neurotoxicity in ip dosed albino CF1 mouse assessed as minimal motor impairment by rotarod test; assay type: toxicity, organism-based; conditions: in vivo
How it was run: (§2)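 Quantitative testing: rats dosed orally or ip in MES and scMet tests, and mice dosed ip, including the 6 Hz (32 mA) psychomotor seizure test. ED50 and TD50 were reported in mg/kg with ranges in parentheses. Protective index was calculated as TD50/ED50.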

Mus musculus [8] = assay: Anticonvulsant activity in albino CF1 mouse assessed as protection against maximal electroshock-induced seizures at 100 mg/kg, ip after 0.5 hrs; assay type: functional, organism-based; design: dose 100 mg/kg; how it was run: as §1
Mus musculus [9] = assay: Neurotoxicity in albino CF1 mouse assessed as minimal motor impairment at 300 mg/kg, ip after 0.5 hrs by rotarod test; assay type: toxicity, organism-based; design: dose 300 mg/kg, route intraperitoneal; conditions: in vivo; how it was run: as §1
Mus musculus [10] = assay: Neurotoxicity in albino CF1 mouse assessed as minimal motor impairment at 10 mg/kg, ip after 0.5 hrs by rotarod test; assay type: toxicity, organism-based; design: dose 10 mg/kg, route intraperitoneal; conditions: in vivo
Mus musculus [11] = assay: Anticonvulsant activity in albino CF1 mouse assessed as protection against maximal electroshock-induced seizures at 300 mg/kg, ip after 4 hrs; assay type: functional, organism-based; design: dose 300 mg/kg; how it was run: as §1
Mus musculus [12] = assay: Anticonvulsant activity in albino CF1 mouse assessed as protection against maximal electroshock-induced seizures at 3 mg/kg, ip after 0.5 hrs; assay type: functional, organism-based; design: dose 3 mg/kg
Mus musculus [13] = assay: Anticonvulsant activity in albino CF1 mouse assessed as protection against maximal electroshock-induced seizures at 300 mg/kg, ip after 0.5 hrs; assay type: functional, organism-based; design: dose 300 mg/kg; how it was run: as §1
Mus musculus [14] = assay: Anticonvulsant activity in albino CF1 mouse assessed as protection against maximal electroshock-induced seizures at 30 mg/kg, ip after 0.5 hrs; assay type: functional, organism-based; design: dose 30 mg/kg; how it was run: as §1
Mus musculus [15] = assay: Anticonvulsant activity in albino CF1 mouse assessed as protection against maximal electroshock-induced seizures at 30 mg/kg, ip after 4 hrs; assay type: functional, organism-based; design: dose 30 mg/kg; how it was run: as §1
Rattus norvegicus [16] = assay: Anticonvulsant activity in Sprague-Dawley albino rat assessed as protection against maximal electroshock-induced seizures at 30 mg/kg, po after 1 hr; assay type: functional, organism-based; design: dose 30 mg/kg
How it was run: (§3)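 Rats dosed orally. Anti-MES protection was scored as animals protected over animals tested at each time after dosing. Neurotoxicity was scored as motor impairment or sedation, as animals affected over animals tested.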

Mus musculus [17] = assay: Anticonvulsant activity in ip dosed albino CF1 mouse assessed as protection against maximal electroshock-induced seizures; assay type: functional; how it was run: as §2
Mus musculus [18] = assay: Neurotoxicity in albino CF1 mouse assessed as minimal motor impairment at 3 mg/kg, ip after 0.5 hrs by rotarod test; assay type: toxicity, organism-based; design: dose 3 mg/kg, route intraperitoneal; conditions: in vivo
Rattus norvegicus [19] = assay: Protective index, ratio of TD50 for po dosed Sprague-Dawley albino rat by rotarod test to ED50 for po dosed Sprague-Dawley albino rat by maximal electroshock seizures test; assay type: functional
How it was run: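 Protective index calculated as TD50/ED50, with TD50 and ED50 taken from the same species and dosing route.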

Mus musculus [20] = assay: Anticonvulsant activity in albino CF1 mouse assessed as protection against subcutaneous metrazol-induced seizures at 100 mg/kg, ip after 4 hrs; assay type: functional, organism-based; design: dose 100 mg/kg; how it was run: as §1
Mus musculus [21] = assay: Neurotoxicity in albino CF1 mouse assessed as minimal motor impairment at 30 mg/kg, ip after 0.5 hrs by rotarod test; assay type: toxicity, organism-based; design: dose 30 mg/kg, route intraperitoneal; conditions: in vivo; how it was run: as §1
Mus musculus [22] = assay: Anticonvulsant activity in albino CF1 mouse assessed as protection against maximal electroshock-induced seizures at 10 mg/kg, ip after 0.5 hrs; assay type: functional, organism-based; design: dose 10 mg/kg
Rattus norvegicus [23] = assay: Neurotoxicity in Sprague-Dawley albino rat assessed as minimal motor impairment at 30 mg/kg, po by rotarod test; assay type: toxicity, organism-based; design: dose 30 mg/kg, route oral; conditions: in vivo; how it was run: as §3
Mus musculus [24] = assay: Anticonvulsant activity in albino CF1 mouse assessed as protection against subcutaneous metrazol-induced seizures at 30 mg/kg, ip after 0.5 hrs; assay type: functional, organism-based; design: dose 30 mg/kg; how it was run: as §1
Rattus norvegicus [25] = assay: Anticonvulsant activity in po dosed Sprague-Dawley albino rat assessed as protection against maximal electroshock-induced seizures; assay type: functional; how it was run: as §2
Rattus norvegicus [26] = assay: Anticonvulsant activity in Sprague-Dawley albino rat assessed as protection against maximal electroshock-induced seizures at 30 mg/kg, po after 4 hrs; assay type: functional, organism-based; design: dose 30 mg/kg; how it was run: as §3
Mus musculus [27] = assay: Anticonvulsant activity in albino CF1 mouse assessed as protection against subcutaneous metrazol-induced seizures at 300 mg/kg, ip after 4 hrs; assay type: functional, organism-based; design: dose 300 mg/kg; how it was run: as §1
Mus musculus [28] = assay: Neurotoxicity in albino CF1 mouse assessed as minimal motor impairment at 300 mg/kg, ip after 4 hrs by rotarod test; assay type: toxicity, organism-based; design: dose 300 mg/kg, route intraperitoneal; conditions: in vivo; how it was run: as §1
Rattus norvegicus [29] = assay: Anticonvulsant activity in Sprague-Dawley albino rat assessed as protection against maximal electroshock-induced seizures at 30 mg/kg, po after 15 mins; assay type: functional, organism-based; design: dose 30 mg/kg; how it was run: as §3
[30] = Neurotoxicity in po dosed Sprague-Dawley albino rat assessed as minimal motor impairment by rotarod test; assay type: toxicity, organism-based; conditions: in vivo
How it was run: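 Rats dosed orally; 4 rats per time point after dosing. Neurotoxicity was scored as motor impairment or sedation and reported as number of animals affected over number tested.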

Mus musculus [31] = assay: Anticonvulsant activity in albino CF1 mouse assessed as protection against subcutaneous metrazol-induced seizures at 30 mg/kg, ip after 4 hrs; assay type: functional, organism-based; design: dose 30 mg/kg; how it was run: as §1
Rattus norvegicus [32] = assay: Anticonvulsant activity in Sprague-Dawley albino rat assessed as protection against maximal electroshock-induced seizures at 30 mg/kg, po after 30 mins; assay type: functional, organism-based; design: dose 30 mg/kg; how it was run: as §3

Q: Which Activity (Mus musculus [1]) does the source give for `NC(=O)OCCc1ccccc1` [PHENYLETHYL CARBAMATE] here?
A: inactive

Q: And the Activity (Rattus norvegicus [2])?
A: Toxic

Q: What about the Activity (Mus musculus [3]) of the same molecule?
A: Non-toxic

Q: What about the Activity (Mus musculus [4]) of the same molecule?
A: Active

Q: What about the ED50 (Rattus norvegicus [5]) of the same molecule?
A: 105 mg/kg

Q: And the ED97 (Rattus norvegicus [5])?
A: 221 mg/kg

Q: And the Activity (Mus musculus [6])?
A: Non-toxic

Q: What about the TD50 [7] of the same molecule?
A: 114 mg/kg

Q: And the Activity (Mus musculus [8])?
A: Active

Q: And the Activity (Mus musculus [9])?
A: Toxic

Q: What about the Activity (Mus musculus [10]) of the same molecule?
A: Non-toxic

Q: What about the Activity (Mus musculus [11]) of the same molecule?
A: Active

Q: What about the Activity (Mus musculus [12]) of the same molecule?
A: inactive

Q: What about the Activity (Mus musculus [13]) of the same molecule?
A: Active

Q: And the Activity (Mus musculus [14])?
A: Active

Q: And the Activity (Mus musculus [15])?
A: inactive

Q: What about the Activity (Rattus norvegicus [16]) of the same molecule?
A: Active

Q: What about the ED50 (Mus musculus [17]) of the same molecule?
A: 18 mg/kg

Q: And the Activity (Mus musculus [18])?
A: Non-toxic

Q: And the “Ratio TD50/ED50” value (Rattus norvegicus [19])?
A: <25

Q: And the Activity (Mus musculus [20])?
A: inactive

Q: What about the Activity (Mus musculus [21]) of the same molecule?
A: Non-toxic

Q: What about the Activity (Mus musculus [22]) of the same molecule?
A: inactive

Q: And the Activity (Rattus norvegicus [23])?
A: Non-toxic

Q: What about the Activity (Mus musculus [24]) of the same molecule?
A: inactive

Q: What about the ED50 (Rattus norvegicus [25]) of the same molecule?
A: 16 mg/kg

Q: What about the Activity (Rattus norvegicus [26]) of the same molecule?
A: inactive

Q: And the Activity (Mus musculus [27])?
A: inactive

Q: What about the Activity (Mus musculus [28]) of the same molecule?
A: Non-toxic

Q: What about the Activity (Rattus norvegicus [29]) of the same molecule?
A: Active

Q: What about the TD50 [30] of the same molecule?
A: < 400 mg/kg

Q: What about the Activity (Mus musculus [31]) of the same molecule?
A: inactive

Q: And the Activity (Rattus norvegicus [32])?
A: Active
